The results in this text go back to ChEMBL document CHEMBL3244193, “Design of species- or isozyme-specific enzyme inhibitors. 3. Species and isozymic differences between mammalian and bacterial adenylate kinases in substituent tolerance in an enzyme-substrate complex” (J Med Chem, 1979).

Broadly, the Km is the concentration of substrate that gives half-maximal velocity.

Substrate in series [1]: CCCSc1nc2c(N)ncnc2n1[C@@H]1O[C@H](COP(=O)(O)OP(=O)(O)OP(=O)(O)O)[C@@H](O)[C@H]1O
The series is described as follows: (§1) Activity of Sprague-Dawley rat liver adenylate kinase 3 by Lineweaver-Burk plot analysis. In outline:
(§2)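 Substrate kinetics in a pyruvate kinase/lactate dehydrogenase-coupled assay: 0.1 M Tris-HCl pH 7.6, 2 mM MgSO4, 0.12 M KCl, 0.3 mM PEP, 0.38 mM NADH, 0.25 mM AMP. A340 change over 5 min at 23 °C. Derivatives screened first at ca. 0.8 mM. Five or more substrate levels; KM and Vmax (relative to ATP) taken from linear Lineweaver-Burk plots.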

Substrate in series [2]: CCSc1nc2c(N)ncnc2n1[C@@H]1O[C@H](COP(=O)(O)OP(=O)(O)OP(=O)(O)O)[C@@H](O)[C@H]1O
The description is as §1. A digest of the protocol: as §2

Substrate in series [3]: CSc1nc2c(N)ncnc2n1[C@@H]1O[C@H](COP(=O)(O)OP(=O)(O)OP(=O)(O)O)[C@@H](O)[C@H]1O
Described as §1. In outline: as §2

Substrate in series [4]: Nc1ncnc2c1nc(SCCO)n2[C@@H]1O[C@H](COP(=O)(O)OP(=O)(O)OP(=O)(O)O)[C@@H](O)[C@H]1O
The series is described as §1. In outline:
as §2

Substrate in series [5]: Nc1ncnc2c1ncn2[C@@H]1O[C@H](COP(=O)(O)OP(=O)(O)OP(=O)(O)O)[C@@H](O)[C@H]1O
The series is described as §1. In outline: as §2

Substrate in series [6]: O=C(CI)NCCCCCNc1ncnc2c1ncn2[C@@H]1O[C@H](COP(=O)(O)OP(=O)(O)OP(=O)(O)O)[C@@H](O)[C@H]1O
The series is described as §1. In outline: as §2

Substrate in series [7]: CCCSc1nc2c(N)ncnc2n1[C@@H]1O[C@H](COP(=O)(O)OP(=O)(O)OP(=O)(O)O)[C@@H](O)[C@H]1O
Kind of series: (§3) Activity of Sprague-Dawley rat liver adenylate kinase 3 by Lineweaver-Burk plot analysis relative to ATP. A digest of the protocol:
as §2

Substrate in series [8]: CCSc1nc2c(N)ncnc2n1[C@@H]1O[C@H](COP(=O)(O)OP(=O)(O)OP(=O)(O)O)[C@@H](O)[C@H]1O
The series is described as §3. In outline: as §2

Substrate in series [9]: CSc1nc2c(N)ncnc2n1[C@@H]1O[C@H](COP(=O)(O)OP(=O)(O)OP(=O)(O)O)[C@@H](O)[C@H]1O
Described as §3. In outline: as §2

Substrate in series [10]: Nc1ncnc2c1nc(SCCO)n2[C@@H]1O[C@H](COP(=O)(O)OP(=O)(O)OP(=O)(O)O)[C@@H](O)[C@H]1O
Described as §3. In outline: as §2

Substrate in series [11]: Nc1ncnc2c1ncn2[C@@H]1O[C@H](COP(=O)(O)OP(=O)(O)OP(=O)(O)O)[C@@H](O)[C@H]1O
Described as §3. A digest of the protocol: as §2

Substrate in series [12]: O=C(CI)NCCCCCNc1ncnc2c1ncn2[C@@H]1O[C@H](COP(=O)(O)OP(=O)(O)OP(=O)(O)O)[C@@H](O)[C@H]1O
Described as §3. A digest of the protocol: as §2

Substrate in series [13]: CCCSc1nc2c(N)ncnc2n1[C@@H]1O[C@H](COP(=O)(O)OP(=O)(O)OP(=O)(O)O)[C@@H](O)[C@H]1O
The series is described as follows: (§4) Activity of Sprague-Dawley rat muscle adenylate kinase by Lineweaver-Burk plot analysis relative to ATP. A digest of the protocol: as §2

Substrate in series [14]: CSc1nc2c(N)ncnc2n1[C@@H]1O[C@H](COP(=O)(O)OP(=O)(O)OP(=O)(O)O)[C@@H](O)[C@H]1O
The description is as §4. A digest of the protocol: as §2

Substrate in series [15]: Nc1ncnc2c1ncn2[C@@H]1O[C@H](COP(=O)(O)OP(=O)(O)OP(=O)(O)O)[C@@H](O)[C@H]1O
The series is described as §4. A digest of the protocol:
as §2

Substrate in series [16]: O=C(CI)NCCCCCNc1ncnc2c1ncn2[C@@H]1O[C@H](COP(=O)(O)OP(=O)(O)OP(=O)(O)O)[C@@H](O)[C@H]1O
Described as §4. A digest of the protocol:
as §2

Substrate in series [17]: Nc1ncnc2c1ncn2[C@@H]1O[C@H](COP(=O)(O)OP(=O)(O)OP(=O)(O)O)[C@@H](O)[C@H]1O
Conditions: Rattus norvegicus; Sprague-Dawley.

B1: GTP:AMP phosphotransferase AK3, mitochondrial (Rattus norvegicus), P29411 (protein)
chain: MGASGRLLRAVIMGAPGSGKGTGSSRITKHFELKHLSSGDLLRQNMLQGTEIAVLAKSFIDQGKLIPDDDMTRLALHELKNLTQCSWLLDGFPRTLPQAEALDRVYQIDTVINLNVPFEVIKLRLTARWIHPASGRVYNIEFNPPKTVGIDDLTGEPLIQREDDKPETVIKRLKAYEAQTEPVLQYYQKKGVLETFSGTETNKIRPHVYSFLQMKVPETIQKASVTP
Regarding B1, the Km in [1] is 40 µM; in series [2] it was 70 µM; in series [3], 150 µM; in [4], 120 µM; in series [5], 90 µM; in series [6], 400 µM. Besides, the Vmax in series [7] stood at 10.4%; in series [8], 11.4%; in [9], 8.3%; in series [10] it was 12.5%; in [11] it was 100%; in [12] it was 8.9%.

B2: Adenylate kinase isoenzyme 1 (Rattus norvegicus), P39069 (protein)
chain: MEDKLKKAKIIFVVGGPGSGKGTQCEKIVQKYGYTHLSTGDLLRAEVSSGSSRGKMLSSIMEKGELVPLETVLDMLRDAMLAKVDSSNGFLIDGYPREVKQGEEFERKIAQPTLLLYVDAGPETMTQRLLKRGETSGRVDDNEETIKKRLETYYKATEPVISFYDKRGIVRKVNAEGSVDTVFSQVCTYLDSLK
With B2, the Vmax came to 0% in series [13], 0% in series [14], 100% in series [15] and 0% in series [16]. The Km in [17] turned out to be 650 µM.
